Source: PubChem (The Scripps Research Institute Molecular Screening Center)
CHO-K1 Ca antag – M1 antagonist counterscreen hit in parental CHO-K1 cells. 0.6% of 360,000 active. ATP-induced calcium, Fluo-8 fluorescence. inhibition, % at 3 µM;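 active = inhibition above a per-plate cutoff, the plate's mean sample inhibition plus 3 SD, cut at about 24% in these data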
OX1R antag-1 – OX1R (human) antagonism; O43613; OX1R-expressing cells, FRET antagonist read-out; inhibition, % at 6.6 µM; 1.8% of 330,000 active; in the data active = inhibition mostly above about 38%, no sharp cut-off; inactive = mostly below about 40%
Target sequence (O43613 whole entry, looked up): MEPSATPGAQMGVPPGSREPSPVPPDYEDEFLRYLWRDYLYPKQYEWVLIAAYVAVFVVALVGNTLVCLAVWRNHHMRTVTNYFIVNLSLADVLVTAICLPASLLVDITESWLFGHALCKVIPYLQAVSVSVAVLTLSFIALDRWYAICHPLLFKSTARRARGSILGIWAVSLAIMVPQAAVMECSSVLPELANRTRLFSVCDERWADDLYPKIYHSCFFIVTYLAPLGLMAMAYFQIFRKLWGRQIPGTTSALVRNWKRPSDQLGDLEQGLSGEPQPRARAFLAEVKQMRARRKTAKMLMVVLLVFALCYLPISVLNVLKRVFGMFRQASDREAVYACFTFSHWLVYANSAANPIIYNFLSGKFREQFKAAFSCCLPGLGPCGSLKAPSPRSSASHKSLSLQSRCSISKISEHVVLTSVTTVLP
OX1R antag-2 – antagonists of human orexin 1 receptor; AID 434989; 0.43% of 330,000 active; inhibition, % at 5 µM; CHO/OX1R cells, Fluo-8 calcium fluorescence, orexin A;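 active = inhibition above its plate's threshold, mean inhibition of all tested compounds on the plate plus 3 SD, cut at about 37% in these data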
M1 ag parental – M1 agonist counterscreen hit in parental CHO-K1 cells | Fluo-8 calcium fluorescence; scaled to maximal ATP response, vehicle zero | activation, % at 3 µM | 0.48% of 360,000 active | AID 602248; in the data active = activation above about 15%;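 also: untransfected CHO-K1 host cells lacking M1 receptor as counterscreen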
CHO parental Ca – signal in parental CHO cells, OX1R antagonist counter-screen | parental CHO-K1, ATP-induced calcium, Fluo-8 fluorescence | 0.63% of 330,000 active | inhibition, % at 5.6 µM;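 active = inhibition above that plate's mean sample inhibition plus 3 SD, cut at about 26% in these data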
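Material: parental CHO cells / Compound: single nominal dose of 5.6 µM per compound / Signal: Fluo-8 fluorescence / Replicates: singlicate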
M1 PAM parental – M1 PAM counterscreen hit in parental CHO-K1 cells; 0.02% of 360,000 active; activation, % at 3 µM; ATP EC20, Fluo-8 calcium fluorescence; 0% at ATP EC20, 100% at ATP max; AID 602247;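 active = activation above the run cutoff, the mean activation of all test compounds plus 3 SD, cut at about 40% in these data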;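 also: peak over basal fluorescence ratio in a 140 s read after ATP addition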
A number is an active result; n = inactive; x = no result shown. The list is not random: actives were taken first. Their share in the collection is about 2.9%.

SMILES	CHO-K1 Ca antag	OX1R antag-1	OX1R antag-2	M1 ag parental	CHO parental Ca	M1 PAM parental
O=C(COc1ccc(-c2ccccc2)cc1)Nc1cccnc1	n	n	58	18	27	n
CC(=O)NC1C(c2nc3ccccc3s2)=C(c2ccccc2)C(=O)N1c1ccc(C)cc1 (stereo not drawn)	n	n	n	n	n	n
CCOc1ccc(OCC)c(NC(=O)CN2CCN(CC(=O)NC(C)C)CC2)c1	n	n	n	n	n	n
O=[N+]([O-])c1ccc(Sc2cccc[n+]2[O-])c2nonc12	88	x	x	n	x	n
O=C(C1CCCN1S(=O)(=O)c1cccc2cccnc12)N1CCc2ccccc21 (stereo not drawn)	n	47	n	n	n	n
CC1CC(C)CN(CC(=O)NNC(=O)COc2ccc(Cl)cc2)C1 (stereo not drawn)	n	n	n	n	n	n
CSc1nsc(N/N=C/c2ccc3c(c2)OCO3)c1C#N	n	41	n	n	n	n
O=C(O)[C@@H](c1ccccc1)N1Cc2ccccc2C1=O	30	n	n	n	n	n
COCCc1ccc(OC2(C)CCN(Cc3ccc(OC)c4ccccc34)C2)cc1 (stereo not drawn)	n	x	x	n	x	n
CCCCOc1ncnc2c1[nH]c1ccccc12	n	73	n	n	n	n
CCOc1ccnc2c1c(=O)n(Cc1cc(OC)cc(OC)c1)c(=O)n2C	n	n	n	n	n	n
CCC(=O)c1ccc(N2CCN(C(=O)c3cccs3)CC2)c(F)c1	26	n	n	n	n	n
O=C(CCN1C(=O)/C(=C/c2ccccc2F)SC1=S)NCCCN1CCOCC1	n	n	n	19	n	n
O=C(COC(=O)CCC(=O)c1cccs1)NC1CC1	n	n	n	16	n	n
CCC(C)(C)c1ccc(OCC(=O)Nc2ccncc2)cc1	n	n	78	n	76	n
COc1cc(CNC(=O)c2cc(-c3cc(Cl)ccc3OC)n[nH]2)cc(OC)c1	n	x	x	n	x	n
COc1ccc(N(CC(=O)N2CCN(c3ccccc3)CC2)S(=O)(=O)c2ccccc2)cc1	n	x	x	n	x	n
CC[n+]1c(/C=C/N(C)c2ccccc2)oc2ccc(Cl)cc21	n	n	n	n	n	n
CCN(Cc1nc2cc(Cl)ccc2c(=O)[nH]1)C(=O)c1nn(C)c(=O)c2ccccc12	n	38	n	n	n	n
CCN(Cc1ccccc1)C(=O)COC(=O)c1cnc(C)cn1	n	n	n	n	n	n
N#Cc1nc(-c2ccccc2Cl)oc1NCC1CCCO1 (stereo not drawn)	25	n	n	n	n	n
CCN(CC)c1ncnc2c1ncn2[C@H]1CN(Cc2ccc(Cl)cc2)C[C@@H](CO)O1	n	x	x	n	x	n
CC(=O)c1c(C)[nH]c(C(=O)OCc2ccccc2)c1C	n	n	n	n	n	n
CCn1c(CNC(=O)c2ccccc2F)cc2cc(C)ccc21	31	x	x	n	x	n
COc1ccc(S(=O)(=O)N2CCOC2CNC(=O)C(=O)NCC(C)C)cc1OC (stereo not drawn)	n	n	n	n	n	n
SMILES	CHO-K1 Ca antag	OX1R antag-1	OX1R antag-2	M1 ag parental	CHO parental Ca	M1 PAM parental
O=c1[nH]c2c(Br)cnc([N+](=O)[O-])c2[nH]1	n	42.8	n	n	n	n
CC1(c2ccc(OC(F)F)cc2)NC(=O)N(CC(=O)c2ccc3c(c2)OCO3)C1=O (stereo not drawn)	n	n	n	36	n	n
CC(C)N(Cc1nccn1C)C(=O)c1ccc2oc(Cc3ccccc3)nc2c1	n	x	x	n	x	n
CCN1C(=NCCN2CCOCC2)N[C@@H](c2ccccc2)C(C(=O)OC)=C1C	26	n	n	n	n	n
Cc1c(C(=O)NC(C)c2ccccn2)oc2c(Cl)cccc12 (stereo not drawn)	n	x	x	n	x	n
O=C1c2ccc(Oc3ccc4c(c3)C(=O)N(CCCCO)C4=O)cc2C(=O)N1CCCCO	n	n	n	n	n	n
COc1cccc(Nc2nc3ccccc3nc2NS(=O)(=O)c2cccs2)c1	n	43	n	n	n	n
O=C(Cn1nc(-c2ccccc2)ccc1=O)Nc1ccc(-n2cnnn2)cc1	n	n	n	n	n	n
COc1ccccc1NC(=O)C(C)OC(=O)C(C)SCC(=O)Nc1ccc(C)cc1 (stereo not drawn)	n	x	x	n	x	n
